Calls of active or inactive are those of the source. The rule behind the calls is not given here. Numbered stars: 1 amine (or outer) side, 2 acyl side, 3 side chain; on linkers, the order of the positions; unused ones are H or OH. Square brackets hold non-standard residues; d marks the D form. Peptide text beside a SMILES is read from it. GABA(3S-Bn) = O=C(C[C@@H](CN[*:1])Cc1ccccc1)[*:2]; GABA(3R-Bn) = O=C(C[C@H](CN[*:1])Cc1ccccc1)[*:2]

The test system of data set [1] is PBMC. Description: Antiproliferative activity against human PBMC assessed as inhibition of PHA-induced proliferation at 1 to 100 ug/ml. Format: functional, cell-based. An outline of the steps:
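Human PBMC from a single donor were isolated on a ficoll gradient and plated at 2×10^5 cells/well in RPMI-1640 with 10% FCS. Stimulation was PHA 5 μg/mL. Compounds were tested at 1, 10 and 100 μg/mL, with DMSO dilutions as control. After 4 days, proliferation was read by MTT. Result is mean OD of quadruplicate wells ± SE.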

The nature of data set [2]: Retention time of the compound. It is filed as physicochemical.
Data set [3] deals with PBMC. The experiment in a line: Cytotoxicity against human PBMC cells at 1 to 100 ug/ml after 24 hrs by MTT assay. It is filed as cell-based. The method, boiled down:
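Human PBMC from a single donor were plated at 3×10^5/well in RPMI-1640 with 10% FCS. Compounds at 1, 10 or 100 μg/mL were added for 24 h. Viability was read by MTT and expressed as percent viable cells versus matching DMSO controls.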
A general note: Tetrazolium dyes change colour on reduction, which living cells bring about.

Data set [4] deals with Blood. The experiment in a line: Inhibition of LPS-induced TNFalpha secretion in human whole blood cells at 25 ug/ml by immune assay. It is filed as functional. The method, boiled down:
(§1)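 Venous blood from a single donor was diluted 10× in RPMI-1640 and stimulated with E. coli LPS 1 μg/mL, serotype 0:111:B4. Compounds were added at 5 or 25 μg/mL, with DMSO dilutions as controls. After overnight culture, supernatants were frozen at −20 °C. TNF-α was then measured by ELISA.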

In data set [5] the test system is Blood. Description: Stimulation of LPS-induced TNFalpha secretion in human whole blood cells at 5 ug/ml by immuno assay. Format: functional, cell-based. The method, boiled down: as §1
Data set [6] concerns Blood. The experiment in a line: Stimulation of LPS-induced TNFalpha secretion in human whole blood cells at 25 ug/ml by immuno assay. It is filed as functional, cell-based. An outline of the steps:
as §1

Data set [7] deals with Blood. The experiment in a line: Inhibition of LPS-induced TNFalpha secretion in human whole blood cells at 5 ug/ml by immune assay. Format: functional. An outline of the steps: as §1
Data set [8] deals with Mus musculus. Description: Immunosuppressive effect in ovalbumin-induced mouse delayed type hypersensitivity model assessed as inhibition of DTH reaction at 100 ug, ip treated 2 hrs before ovalbumin sensitization. It is filed as functional. An outline of the steps: (§2)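 CBA mice were sensitized s.c. at tail base with 5 μg OVA in complete Freund's adjuvant. After 4 days they were challenged with 50 μg OVA in incomplete adjuvant in hind foot pads. Swelling was measured by caliper 24 h later. Unsensitized challenged mice gave background. Compounds in DMSO/saline were given i.p. 2 h before sensitization or 2 h before elicitation, with solvent controls. Result: 5 mice/group, DTH units (10^-2 cm) ± SE.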

The test system of data set [9] is Mus musculus. Description: Immunosuppressive effect in ovalbumin-induced mouse delayed type hypersensitivity model assessed as inhibition of DTH reaction at 100 ug, ip treated 2 hrs before elicitation of DTH reaction with secoond dose of antigen. Format: functional, organism-based. An outline of the steps:
as §2

For orientation: inhibition means the change of the read-out against control, counted positive when it falls. `CC[C@H](C)[C@H](N)C(=O)N[C@H](C(=O)N[C@@H](CC(C)C)C(=O)N[C@H](C(=O)N1CCC[C@H]1C(=O)N1CCC[C@H]1C(=O)N[C@@H](Cc1ccccc1)C(=O)NC[C@@H](CC(=O)N[C@@H](CC(C)C)C(=O)O)Cc1ccccc1)C(C)C)[C@@H](C)CC` (H-IILVPPF[GABA(3R-Bn)]L-OH): the inhibition entry in data set [1] was “inactive”. Further, in data set [2], the Retention_time was determined as 14.168 min. For the same molecule, in [3], the Activity entry was “Non-toxic”. In addition, in data set [4], the inhibition result was “Active”.

Turning to `CC[C@H](C)[C@H](N)C(=O)N[C@H](C(=O)N[C@@H](CC(C)C)C(=O)N[C@H](C(=O)N1CCC[C@H]1C(=O)N1CCC[C@H]1C(=O)N[C@@H](Cc1ccccc1)C(=O)NC[C@H](CC(=O)N[C@@H](CC(C)C)C(=O)O)Cc1ccccc1)C(C)C)[C@@H](C)CC` (H-IILVPPF[GABA(3S-Bn)]L-OH), the outcome in data set [5] and in data set [6] was Active. In data set [1], the inhibition result was “inactive”. The molecule also yielded a Retention_time in data set [2] of 13.177 min. Further, the Activity entry in data set [3] was “Non-toxic”.

As to `CC[C@H](C)[C@H](N)C(=O)N[C@H](C(=O)N[C@@H](CC(C)C)C(=O)N[C@H](C(=O)N1CCC[C@H]1C(=O)N1CCC[C@H]1C(=O)NC[C@@H](CC(=O)N[C@@H](Cc1ccccc1)C(=O)N[C@@H](CC(C)C)C(=O)O)Cc1ccccc1)C(C)C)[C@@H](C)CC` (H-IILVPP[GABA(3R-Bn)]FL-OH), the inhibition result in [1] was “inactive”. For the same molecule, the inhibition result in [7] and in data set [4] was “Active” throughout. For the same molecule, the Retention_time in data set [2] is listed as 13.383 min. Also, the Activity entry in data set [3] is recorded as “Non-toxic”.

As for `CC[C@H](C)[C@H](N)C(=O)N[C@H](C(=O)N[C@@H](CC(C)C)C(=O)N[C@H](C(=O)N1CCC[C@H]1C(=O)N1CCC[C@H]1C(=O)NC[C@@H](CC(=O)NC[C@@H](CC(=O)N[C@@H](CC(C)C)C(=O)O)Cc1ccccc1)Cc1ccccc1)C(C)C)[C@@H](C)CC` (H-IILVPP[GABA(3R-Bn)][GABA(3R-Bn)]L-OH), the inhibition entry in data set [8], in data set [9], in data set [7] and in data set [4] was “Active” in each case. In addition, the “inhibition (INH)” value in [8] is reported as 50%. Also, in data set [1], the inhibition entry is “inactive”. Moreover, the Retention_time in data set [2] came out at 14.073 min. The Activity result in [3] was “Non-toxic”.

Consider `CC[C@H](C)[C@H](N)C(=O)N[C@H](C(=O)N[C@@H](CC(C)C)C(=O)N[C@H](C(=O)N1CCC[C@H]1C(=O)N1CCC[C@H]1C(=O)NC[C@@H](CC(=O)NC[C@H](CC(=O)N[C@@H](CC(C)C)C(=O)O)Cc1ccccc1)Cc1ccccc1)C(C)C)[C@@H](C)CC` (H-IILVPP[GABA(3R-Bn)][GABA(3S-Bn)]L-OH), for which the result in [5] and in [6] was Active. In addition, the inhibition entry in [1] was “inactive”. The molecule also displayed a Retention_time in [2] of 13.085 min. Besides, the Activity entry in [3] was “Non-toxic”.

For the molecule `CC[C@H](C)[C@H](N)C(=O)N[C@H](C(=O)N[C@@H](CC(C)C)C(=O)N[C@H](C(=O)N1CCC[C@H]1C(=O)N1CCC[C@H]1C(=O)NC[C@H](CC(=O)N[C@@H](Cc1ccccc1)C(=O)N[C@@H](CC(C)C)C(=O)O)Cc1ccccc1)C(C)C)[C@@H](C)CC` (H-IILVPP[GABA(3S-Bn)]FL-OH), the result in data set [5] and in [6] was Active. Also, in [1], the inhibition entry was “inactive”. The same molecule showed a Retention_time in data set [2] of 12.69 min. Also, the Activity entry in [3] was “Non-toxic”.

Consider `CC[C@H](C)[C@H](N)C(=O)N[C@H](C(=O)N[C@@H](CC(C)C)C(=O)N[C@H](C(=O)N1CCC[C@H]1C(=O)N1CCC[C@H]1C(=O)NC[C@H](CC(=O)NC[C@@H](CC(=O)N[C@@H](CC(C)C)C(=O)O)Cc1ccccc1)Cc1ccccc1)C(C)C)[C@@H](C)CC` (H-IILVPP[GABA(3S-Bn)][GABA(3R-Bn)]L-OH), for which the inhibition result in [1] is “inactive”. In [2], this molecule showed a Retention_time of 13.938 min. The Activity entry in data set [3] was “Non-toxic”.

On to `CC[C@H](C)[C@H](N)C(=O)N[C@H](C(=O)N[C@@H](CC(C)C)C(=O)N[C@H](C(=O)N1CCC[C@H]1C(=O)N1CCC[C@H]1C(=O)NC[C@H](CC(=O)NC[C@H](CC(=O)N[C@@H](CC(C)C)C(=O)O)Cc1ccccc1)Cc1ccccc1)C(C)C)[C@@H](C)CC` (H-IILVPP[GABA(3S-Bn)][GABA(3S-Bn)]L-OH), for which the outcome in [5] and in data set [6] was Active. The inhibition result in [1] was “inactive”. Further, in data set [2], the Retention_time is 13.233 min. Moreover, the Activity entry in data set [3] is on record as “Non-toxic”.

Regarding `CC[C@H](C)[C@@H]1NC(=O)[C@H](CC(C)C)NC(=O)[C@H](Cc2ccccc2)NC(=O)C[C@@H](Cc2ccccc2)CNC(=O)[C@@H]2CCCN2C(=O)[C@@H]2CCCN2C(=O)[C@H](C(C)C)NC(=O)[C@H](CC(C)C)NC(=O)[C@H]([C@@H](C)CC)NC1=O` (cyclo(FLIILVPP[GABA(3R-Bn)])), the inhibition entry in data set [1] is “Active”. In [2], the Retention_time is 10.033 min. Further, the Activity result in data set [3] is recorded as “Dose-dependent effect”.

Consider `CC[C@H](C)[C@@H]1NC(=O)[C@H](CC(C)C)NC(=O)[C@H](Cc2ccccc2)NC(=O)C[C@H](Cc2ccccc2)CNC(=O)[C@@H]2CCCN2C(=O)[C@@H]2CCCN2C(=O)[C@H](C(C)C)NC(=O)[C@H](CC(C)C)NC(=O)[C@H]([C@@H](C)CC)NC1=O` (cyclo(FLIILVPP[GABA(3S-Bn)])), for which, in data set [1], the inhibition entry was “Active”. In data set [2], this molecule registered a Retention_time of 9.89 min. Besides, the Activity result in [3] is “Dose-dependent effect”.

As to `CC[C@H](C)[C@@H]1NC(=O)[C@H](CC(C)C)NC(=O)C[C@@H](Cc2ccccc2)CNC(=O)[C@H](Cc2ccccc2)NC(=O)[C@@H]2CCCN2C(=O)[C@@H]2CCCN2C(=O)[C@H](C(C)C)NC(=O)[C@H](CC(C)C)NC(=O)[C@H]([C@@H](C)CC)NC1=O` (cyclo(F[GABA(3R-Bn)]LIILVPP)), the inhibition result in data set [1] was “Active”. In [2], this molecule registered a Retention_time of 11.87 min. Besides, in data set [3], the Activity entry is “Dose-dependent effect”.

On to `CC[C@H](C)[C@@H]1NC(=O)[C@H](CC(C)C)NC(=O)C[C@H](Cc2ccccc2)CNC(=O)[C@H](Cc2ccccc2)NC(=O)[C@@H]2CCCN2C(=O)[C@@H]2CCCN2C(=O)[C@H](C(C)C)NC(=O)[C@H](CC(C)C)NC(=O)[C@H]([C@@H](C)CC)NC1=O` (cyclo(F[GABA(3S-Bn)]LIILVPP)), for which the inhibition result in data set [8], in [1] and in [9] was “Active” throughout. Besides, in data set [7], 5 µg/mL produced 55% inhibition. Also, in [2], the Retention_time is on record as 11.63 min. In [3], the Activity entry is “Non-toxic”. The inhibition at 25 µg/mL in [4] is 42%.

With `CC[C@H](C)[C@@H]1NC(=O)[C@H](CC(C)C)NC(=O)C[C@@H](Cc2ccccc2)CNC(=O)C[C@@H](Cc2ccccc2)CNC(=O)[C@@H]2CCCN2C(=O)[C@@H]2CCCN2C(=O)[C@H](C(C)C)NC(=O)[C@H](CC(C)C)NC(=O)[C@H]([C@@H](C)CC)NC1=O` (cyclo(IILVPP[GABA(3R-Bn)][GABA(3R-Bn)]L)), in data set [1], the inhibition entry is “Active”. In data set [2], the Retention_time stood at 9.242 min. For the same molecule, the Activity result in [3] was “Dose-dependent effect”.

As for `CC[C@H](C)[C@@H]1NC(=O)[C@H](CC(C)C)NC(=O)C[C@H](Cc2ccccc2)CNC(=O)C[C@@H](Cc2ccccc2)CNC(=O)[C@@H]2CCCN2C(=O)[C@@H]2CCCN2C(=O)[C@H](C(C)C)NC(=O)[C@H](CC(C)C)NC(=O)[C@H]([C@@H](C)CC)NC1=O` (cyclo(IILVPP[GABA(3R-Bn)][GABA(3S-Bn)]L)), the inhibition result in data set [1] is “Active”. Also, the Retention_time in data set [2] came out at 9.605 min. Besides, in data set [3], the Activity entry was “Dose-dependent effect”.

With `CC[C@H](C)[C@@H]1NC(=O)[C@H](CC(C)C)NC(=O)C[C@@H](Cc2ccccc2)CNC(=O)C[C@H](Cc2ccccc2)CNC(=O)[C@@H]2CCCN2C(=O)[C@@H]2CCCN2C(=O)[C@H](C(C)C)NC(=O)[C@H](CC(C)C)NC(=O)[C@H]([C@@H](C)CC)NC1=O` (cyclo(IILVPP[GABA(3S-Bn)][GABA(3R-Bn)]L)), in data set [1], the inhibition entry is “Active”. The same molecule registered a Retention_time in [2] of 10.543 min. Also, the Activity entry in data set [3] is recorded as “Dose-dependent effect”.

As to `CC[C@H](C)[C@@H]1NC(=O)[C@H](CC(C)C)NC(=O)C[C@H](Cc2ccccc2)CNC(=O)C[C@H](Cc2ccccc2)CNC(=O)[C@@H]2CCCN2C(=O)[C@@H]2CCCN2C(=O)[C@H](C(C)C)NC(=O)[C@H](CC(C)C)NC(=O)[C@H]([C@@H](C)CC)NC1=O` (cyclo(IILVPP[GABA(3S-Bn)][GABA(3S-Bn)]L)), in [1], the inhibition result is “Active”. The molecule also displayed a Retention_time in data set [2] of 10.11 min. In data set [3], the Activity entry is “Dose-dependent effect”.

Values taken from ChEMBL document CHEMBL3352129, “Synthesis and biological activity of cyclolinopeptide A analogues modified with γ(3)-bis(homophenylalanine)” (Eur J Med Chem, 2014).
